Assays:
dengue virus type 2 [1] = test: Antiviral activity against DENV serotype 2 strain New Guinea C infected in african green monkey Vero-B cells assessed as inhibition of virus-induced cytopathic effect after 2 hrs by CPE-reduction assay; type: functional, organism-based
How it was run: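 Virus and compound mixed and pre-incubated together for 2 h at 37 °C before being added to cells. Co-addition without pre-incubation was also tested. Read-out was inhibition of virus-induced cytopathic effect (cell death). EC50 was taken from the dose-response.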

[2] = Cytotoxicity against DENV serotype 2 strain New Guinea C infected african green monkey Vero B cells by CPE-reduction assay; type: cell-based; settings: chlorocebus sabaeus
[3] = Selectivity index, CC50 for african green monkey Vero B cells to EC50 for DENV serotype 2 strain New Guinea C by CPE-reduction assay
[4] = Cytotoxicity against DENV serotype 2 strain New Guinea C infected african green monkey Vero B cells by virus yield-reduction assay; type: cell-based; settings: chlorocebus sabaeus
[5] = Selectivity index, CC50 for african green monkey Vero B cells to EC50 for DENV serotype 2 strain New Guinea C by virus yield-reduction assay; type: toxicity, cell-based; settings: read-out: Selectivity Index
How it was run: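 Selectivity index is CC50 divided by EC50. The EC50 comes from a dose-response measurement of the dengue virus RNA produced by virus-infected cells treated with compound (virus yield reduction).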

dengue virus type 2 [6] = test: Antiviral activity against DENV serotype 2 strain New Guinea C infected in african green monkey Vero cells assessed as reduction in production and release of infectious progeny virions after 2 hrs by virus yield-reduction assay; type: functional, organism-based
How it was run: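 Dose-response validation in virus-infected, compound-treated cells. Read-out was the amount of dengue viral RNA produced, quantified as a virus yield reduction. EC50 was derived from this.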

dengue virus type 2 [7] = test: Antiviral activity against DENV serotype 2 strain New Guinea C infected in BHK-21 cells assessed as inhibition of plaque formation after 2 hrs by plaque-reduction assay; type: functional, organism-based
How it was run: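 Dose-response effect on production of infectious dengue virus serotype 2 progeny, read as plaque formation. EC50 was derived from the plaque counts.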

Yellow fever virus = test: Antiviral activity against Yellow fever virus; type: functional, organism-based

Compound | EC50 (dengue virus type 2 [1]) | CC50 [2] | Selectivity Index [3] | CC50 [4] | selectivity ratio [5] | EC50 (dengue virus type 2 [6]) | inhibition (dengue virus type 2 [7]) | EC50 (dengue virus type 2 [7]; BHK-21, 2 h) | IC50 (Yellow fever virus)
C/C(=N\Nc1nc(-c2ccc(-c3ccccc3)cc2)cs1)c1ccc([N+](=O)[O-])cc1 | 41 µM | 82 µM | 2 | 70.8 µM | 6 | 12.2 µM |  |  | 
COc1ccc(/C(C)=N/Nc2nc(-c3ccc(-c4ccccc4)cc3)cs2)cc1 | 100 µM | 200 µM | 2 | 117 µM | 7 | 17.7 µM |  |  | 
Oc1ccc(C2=NN(c3nc(-c4ccc(-c5ccccc5)cc4)cs3)C(c3ccccc3)C2)cc1 (stereo unspecified) | 13.2 µM | 79.2 µM | 6 | 86.8 µM | 10 | 8.44 µM |  |  | 
NC(=O)c1ncn([C@@H]2O[C@H](CO)[C@@H](O)[C@H]2O)n1 [RIBAVIRIN] |  |  |  | > 410 µM | > 9 | 47.9 µM |  |  | 
C/C(=N\Nc1nc(-c2ccc(Cl)cc2)cs1)c1ccc(O)cc1 | 5.8 µM | 145 µM | 25 | 125 µM | 95 | 1.32 µM | Dose-dependent effect | 1.39 µM | 
COc1ccc(C2=NN(c3nc(-c4ccc(-c5ccccc5)cc4)cs3)C(c3ccc(O)c(OC)c3)C2)cc1 (stereo unspecified) | 8.4 µM | 16.8 µM | 2 | 25.6 µM | 7 | 3.79 µM |  |  | 
Nc1ccccc1SCc1csc(-c2ccc(Cl)cc2)n1 |  |  |  |  |  |  |  |  | 31 µM
C(=N\Nc1nc(-c2ccc(-c3ccccc3)cc2)cs1)/c1ccccc1 | 35.2 µM | > 141 µM | >4 | > 141 µM | > 1 | 128 µM |  |  | 
Cc1nc(-n2nc(-c3ccccc3)cc2-c2ccccc2)sc1C(=O)/C=C/c1ccc(Cl)c(Cl)c1 |  |  |  |  |  |  |  |  | 51 µM
Oc1ccc(/C=N/Nc2nc(-c3ccc(-c4ccccc4)cc3)cs2)cc1 | 16.8 µM | > 135 µM | >8 | > 135 µM | > 25 | 5.29 µM |  |  | 
COc1ccc(C2=NN(c3nc(-c4ccc(Cl)cc4)cs3)C(c3ccc(O)c(OC)c3)C2)cc1 (stereo unspecified) | 0.79 µM | 2.4 µM | 3 | 54.6 µM | 8 | 7 µM |  |  | 
COc1ccc(C2=NN(c3nc(-c4ccc(-c5ccccc5)cc4)cs3)C(c3ccc(O)cc3)C2)cc1 (stereo unspecified) | 24.8 µM | > 99 µM | >4 | 99.3 µM | 5 | 18.6 µM |  |  | 

From ChEMBL document CHEMBL3400080, “Design, synthesis, optimization and antiviral activity of a class of hybrid dengue virus E protein inhibitors” (Bioorg Med Chem Lett, 2015)
